# Screens as filed in PubChem BioAssay.
# RGS4 pot – potentiators or activators of RGS4; HEK293 M3R/inducible RGS4, carbachol calcium flux Fluo4; stronger effect = lower value; B-score at 10 µM; actives 0.92% (n = 310,000); AID 463111;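 active means B-score of the integrated calcium signal more than 4 SD below the library mean, with starting fluorescence not abnormally high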;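 further: negative B-score means reduced calcium response which marks RGS4 activation or potentiation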
#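 Assay system: HEK293 FlpIn-TREx cells, stable M3R, doxycycline-inducible RGS4 / Probe or stimulus: carbachol, ECmax concentration / Times: overnight RGS4 induction, 30 min dye load 37 °C, 20 min compound RT / Signal: kinetic calcium fluorescence imaging with Fluo4-AM dye, 2 µM / Measure: Agonist-evoked peak-minus-minimum fluorescence over baseline, integrated ratio, B score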
# MrgX1 ag – human MrgX1 receptor agonism, primary screen. B-score at 10 µM. Q96LB2. MrgX1-HEK293 cells, Fluo-4 calcium fluorescence, agonist mode; stronger effect = higher value. actives 0.44% (n = 310,000);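 active means calcium response B-score plate-corrected fluorescence ratio at least 3 library SD, with starting fluorescence B-score inside 5 SD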
# Target sequence (Q96LB2 whole entry, looked up): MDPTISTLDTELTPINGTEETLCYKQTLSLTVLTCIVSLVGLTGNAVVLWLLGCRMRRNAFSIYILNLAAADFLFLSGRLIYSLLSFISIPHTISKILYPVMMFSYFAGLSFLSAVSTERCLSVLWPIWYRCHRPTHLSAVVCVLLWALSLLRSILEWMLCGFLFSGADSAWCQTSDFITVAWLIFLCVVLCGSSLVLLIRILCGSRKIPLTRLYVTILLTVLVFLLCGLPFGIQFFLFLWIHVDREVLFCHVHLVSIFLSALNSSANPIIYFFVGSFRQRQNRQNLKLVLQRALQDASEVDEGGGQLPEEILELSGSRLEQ
#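 Material: MrgX1-expressing HEK293 cells / Dosing: compound as first of three additions / Incubation: overnight seeding, then 1 h dark dye loading / Signal: Fluo-4 NW calcium fluorescence / Evaluation: B-scored fluorescence response ratio / Benchmarks: positive and negative control wells on each plate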
# MrgX1 antagonist – blocks BAM8-22 activation of human MrgX1 receptor; MRGX1-HEK293 calcium flux, Fluo-4, BAM8-22 antagonism; stronger effect = lower value; B-score at 10 µM; actives 1.3% (n = 310,000); AID 588676;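 active means calcium-response B-score plate-corrected more than 3 library SD below zero, starting fluorescence within 5 deviations, no agonist response on first addition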;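 further: peak minus trough fluorescence over baseline after final BAM8-22 challenge near maximal dose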
# MrgX1 allo act – allosterically activates human MrgX1 receptor signaling; AID 588675; actives 0.63% (n = 310,000); MrgX1-HEK293, Fluo-4 calcium flux, FDSS; stronger effect = higher value; B-score at 10 µM; Q96LB2;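 active means plate-corrected calcium response at least 3 library SD above typical, normal starting fluorescence, not activating the receptor alone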;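 further: compound read alongside a low EC10 to EC30 dose of BAM8-22 agonist; peak minus trough fluorescence over baseline measured at the second addition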
# RGS4 inh – inhibitors of human RGS4; P49798; HEK293 M3R/RGS4 inducible, Fluo-4 calcium flux; stronger effect = higher value; triggered by carbachol at its EC20; B-score at 10 µM; actives 0.45% (n = 310,000); AID 463165;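 active means B-score, a plate-corrected calcium signal, over three deviations above library mean, with baseline fluorescence within five deviations of library mean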;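 further: RGS4 expression induced by doxycycline in cells with stable M3 receptor; B-score is computed from the integrated fluorescence ratio over baseline after carbachol; higher B-score means a larger calcium signal and so more RGS4 inhibition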
# Target sequence (P49798 whole entry, looked up): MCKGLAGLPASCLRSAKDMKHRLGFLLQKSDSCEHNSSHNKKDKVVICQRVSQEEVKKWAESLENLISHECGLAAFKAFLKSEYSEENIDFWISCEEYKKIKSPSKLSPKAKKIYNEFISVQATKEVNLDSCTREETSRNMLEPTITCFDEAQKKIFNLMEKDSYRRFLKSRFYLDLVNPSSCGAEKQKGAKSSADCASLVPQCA
# RGS4 act valid – confirmation of RGS4 activators; actives 89% (n = 1,100); HEK293 M3R/RGS4 inducible, carbachol calcium flux Fluo4; AID 602282; inhibition, % at 10 µM; shares compounds with RGS4 pot;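 active means inhibition above 3 SD of the buffer control wells, cut at about 41% in these data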;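 further: signal is the integrated peak-minus-minimum Fluo4 fluorescence over baseline ratio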
# RGS4 act ctr – RGS4 activator counter-screen hit in non-induced cells. shares compounds with RGS4 pot. HEK293 M3R non-induced RGS4, Fluo4 calcium flux; after carbachol challenge at its EC90. inhibition, % at 10 µM. actives 82% (n = 1,100);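 active means inhibition exceeding 3 SD of buffer-only control wells, cut at about 26% in these data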;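 further: percent drop in integrated peak-minus-baseline over baseline Fluo4 ratio after carbachol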
# A number is an active result; 0 = inactive; - = no result shown. Hits are enriched below; roughly 3.5% of the tested compounds scored in any of these assays.
SMILES,RGS4 pot,MrgX1 ag,MrgX1 antagonist,MrgX1 allo act,RGS4 inh,RGS4 act valid,RGS4 act ctr
O=C(NCCc1ccc(Cl)cc1)c1cc(S(=O)(=O)N2CCCCC2)c[nH]1,0,0,0,0,0,-,-
N#C/C(=C\c1ccccn1)c1nc2ccccc2s1,0,0,-7.2,0,0,-,-
Cc1ccc(C(=O)N(CCc2ccccc2)Cc2ccccc2)cc1S(=O)(=O)N1CCCCC1,-8.5,0,0,0,0,91,50
CC(C)(C)NCC(O)(c1ccc(Cl)cc1)c1ccc(Cl)cc1,0,0,0,0,0,-,-
Cc1cccc(C(C)C)c1NC(=O)COC(=O)CNS(=O)(=O)c1ccccc1,0,0,0,0,0,-,-
CC1(C)CC(=O)C2=C(C1)N(c1ccc(Cl)cc1)C(=O)C2(O)C(F)(F)F (stereo unspecified),-14.3,0,0,0,0,79.0,26.8
Cc1cc(NCCN2CCOCC2)n2c(nc3ccccc32)c1C#N,0,0,0,0,0,-,-
C=CCOC(=O)/C=C/C(=O)NC(N)=O,0,0,0,0,0,-,-
O=C(CN1CCCCC1)Nc1ccccc1Oc1ccccc1,-8.2,0,0,0,0,61,84
COc1cccc(C2C3CN(C)CC=C3C(C#N)=C(N)C2(C#N)C#N)c1OC (stereo unspecified),-7.97,0,0,0,0,53.5,45.8
CCc1nnc(NC(=O)c2sc3nc4cc(C)ccc4cc3c2N)s1,-8.8,0,0,0,0,72,32
N#Cc1ccccc1OCCCN1CCC(Cc2ccccc2)CC1,-8.7,0,0,0,0,82,39
CCOC(=O)C1CCCN(C(=O)C(C)Oc2ccc(Cl)cc2Cl)C1 (stereo unspecified),0,0,0,0,0,-,-
Cc1c(C)n(Cc2ccccc2)c2ncnc(NCCCN(C)C)c12,-9.44,0,0,0,0,70.0,83.8
CC(OC(=O)Cc1n[nH]c(=O)c2ccccc12)C(=O)Nc1ccc(F)cc1Cl (stereo unspecified),0,0,0,0,0,-,-
CC1CCN(C(=O)CSC2=NS(=O)(=O)c3cc(F)ccc3N2)CC1,0,0,0,0,0,-,-
CCn1c2ccc(C)cc2c2nnc(SCCN3CCCCC3)nc21,0,0,0,0,0,-,-
CCCCCCCCOC(=O)C1=C(C)Nc2nnnn2C1c1cccs1 (stereo unspecified),-11,0,0,0,0,90,75
COc1cccc(/C=N/n2c(-c3n[nH]c4c3CCC4)n[nH]c2=S)c1O,-9.1,0,0,0,0,94,93
Cc1cc(C)c2c(CN3CCN(Cc4ccc5c(c4)OCO5)CC3)cc(=O)oc2c1C,-7.73,0,0,0,0,75.5,28.3
Cc1cccc(C)c1OCc1cc(C(=O)N2CCN(c3ccc(F)cc3)CC2)no1,0,0,0,0,0,-,-
S=C(NCCN(C1CCCCC1)C1CCCC1)Nc1cccc(Cl)c1,-7.92,0,0,0,0,62.0,83.8
C#CCOCCOCCOCCNc1nc(N2CCN(C(=O)CCCCCCCCCCNC(=O)[C@@H](CCC(=O)O)n3cc(CCCCCN)nn3)CC2)nc(N2CCN(C(=O)CCCCCCCCCCNC(=O)[C@H](CO)n3cc(CCCCCN)nn3)CC2)n1,-,0,0,0,-,-,-
CN(C)S(=O)(=O)N1CCC(Oc2ccc(C(=O)N3CCCCCCC3)cc2)CC1,0,0,0,0,0,-,-
COc1ccccc1C(=O)NCC1CCN(c2ccc(S(=O)(=O)N3CCOCC3)cc2)CC1,-7.8,0,0,0,0,93,86
SMILES,RGS4 pot,MrgX1 ag,MrgX1 antagonist,MrgX1 allo act,RGS4 inh,RGS4 act valid,RGS4 act ctr
Cc1cc(C)c2c(CN3CCN(Cc4ccc5c(c4)OCO5)CC3)cc(=O)oc2c1,-8.68,0,0,0,0,91.0,51.8
CC1(c2ccc(OC(F)F)cc2)NC(=O)N(CC(=O)Nc2ccc3[nH]c(=O)[nH]c3c2)C1=O (stereo unspecified),0,0,0,0,0,-,-
CSc1ccc(/C=C2\C(=N)N3N=C(CC(=O)N4CCCCC4)SC3=NC2=O)cc1,0,38,0,0,0,-,-
COc1ccc(S(=O)(=O)n2cnc3cc(C)c(C)cc32)cc1,0,0,0,0,0,-,-
Cc1cc(C)c2oc(C(=O)Nc3nnc(C(C)C)s3)cc(=O)c2c1,0,0,0,0,0,-,-
S=c1[nH]nc(-c2ccc(Cl)cc2)n1Cc1ccccc1,-8.9,0,0,0,0,81,36
CC1CCN(c2ccccc2NC(=O)c2ccc(Br)o2)CC1,-9.4,0,0,0,0,54.0,0
CCCCc1nc2c(C)c(N)cnc2n1Cc1cccc([N+](=O)[O-])c1,0,0,0,0,0,-,-
COC(=O)c1ccc(CN2CCN(C3CCCC3)C(CCO)C2)cc1 (stereo unspecified),-9.3,0,0,0,0,92,67
COc1ccc(Nc2nc(NCC3CCCO3)c3ccccc3n2)c(OC)c1 (stereo unspecified),-7.7,0,0,0,0,38,84
COc1ccc(N(C(=O)Nc2ccc(Cl)cc2)C2=NCCC2)cc1,-10.2,0,0,0,0,78.5,37.8
CN(C)CCOC(C1CCCCC1)C1CCCCC1,-9.05,0,0,0,0,90.5,67.8
N#C/C(=N\Nc1ccc(S(=O)(=O)N2CCc3ccccc32)cc1)C(N)=S,0,0,0,0,0,-,-
Cn1c(=O)c2c(nc(SCCN3CCCCC3)n2Cc2ccc(Cl)cc2)n(C)c1=O,-6.97,0,0,0,0,-,-
CCCc1nnc(NC(=O)CCC(=O)NC2CCCc3ccccc32)s1 (stereo unspecified),0,0,0,0,0,-,-
O=C(Oc1ccc(C(=S)N2CCOCC2)cc1)c1ccc([N+](=O)[O-])cc1[N+](=O)[O-],0,0,0,0,0,-,-
CCOc1ccc(NC(=O)CSc2nc(=O)n(CCN3CCOCC3)c3c2CCCC3)cc1,0,0,0,0,0,-,-
Cc1c(Cc2ccccc2)sc(/N=C/c2ccc3ccccc3c2)c1C(N)=O,-,0,0,0,-,-,-
CCN(CCCNC(=O)CNC(=O)c1nn(-c2ccc(OC)cc2)c(=O)c2ccccc12)c1cccc(C)c1,0,0,0,0,0,-,-
O=C(c1cccc(-c2ccccc2F)c1)N1CC[C@@H](N2CCC(O)CC2)[C@H](O)C1,0,0,0,0,0,-,-
Cc1nc2nc(SCC(=O)NCCCN3CCCC3)nn2c(C)c1Cc1ccccc1Cl,-8.2,0,0,0,0,78,42
CCOc1ccc(C(=O)n2cc(C(=O)OC)c3ccccc32)cc1,-8.55,0,0,0,0,69.0,83.8
O=C(Cc1ncc(C(F)(F)F)cc1Cl)NNc1cccc(F)n1,0,0,0,0,0,-,-
CCc1cccc(NC(=O)c2cccc3c2C(=O)N(C2CCCCC2)C3)c1,0,0,0,0,0,-,-
COc1ccc(NC(=O)c2cc(S(=O)(=O)N3CCOCC3)ccc2N2CCOCC2)cc1,0,0,0,0,0,-,-
COC(=O)c1ccc(C#Cc2ccccc2)o1,0,0,0,0,0,-,-
COc1ccc(Oc2ccccc2/C=N/O)cc1,0,0,0,0,0,-,-
CCOC(=O)C1CCN(S(=O)(=O)c2ccc3c(c2)CC(C)N3C(=O)C2CCC2)CC1 (stereo unspecified),-8.22,0,0,0,0,57.0,0
COc1ccc(C(C(=O)NC(C)(C)C)N(C(=O)CCC(=O)Nc2cc(C)on2)c2ccccc2F)cc1 (stereo unspecified),0,0,0,0,0,-,-
